Only some compounds are listed: those with a hit (about 1.4% of all), similar ones and a draw of the others.
ARNT TACC3 PPI: disruptors of human ARNT/TACC3 interaction. Q9Y6A5. AlphaScreen His-ARNT PAS-B/GST-TACC3 binding, luminescence; TACC3 fragment carries E629A point mutation. inhibition, % at 9.99 µM. actives 0.66% (n = 390,000). AID 623870;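 active = mean inhibition of replicates at least 50% and at least half of replicates each reaching 50%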
CAL PDZ FP-1: blocks peptide binding to human CAL PDZ domain; AID 504414; inhibition, % at 20 µM; Q9HD26; purified CAL PDZ, TMR-peptide fluorescence polarization, 1 h; actives 0.02% (n = 330,000);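 active = highest replicate inhibition of at least 40%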
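Assay system – tagged CAL PDZ protein CerCALP, purified · Timing – 1 h at RT · Compound – single point, 20 µM · Measured by – fluorescence polarization from S- and P-plane intensities, G-factor corrected · Evaluation – inhibition from polarization loss · Probe or stimulus – TMR reporter peptide T*-PRC34 · Buffer or medium – pH 7.4 phosphate-saline buffer, reducing agent, detergent, IgG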
Dyrk1A ADPGlo: Dyrk1A (rat) kinase inhibition | Q63470 | inhibition, % at 12.5 µM | ADP-Glo luminescence, NFATc1 peptide | actives 0.43% (n = 310,000) | AID 504441; in the data active = inhibition above about 50%
CAL PDZ FP-2: CAL PDZ (human) peptide binding inhibition; Q9HD26; purified CAL PDZ, TMR-peptide fluorescence polarization, 1 h; inhibition, % at 24.9 µM; actives 0.92% (n = 300,000);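 active = mean inhibition of at least 30% with at least half of replicates also reaching 30%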
Hits are given with their value; n = inactive; x = no result given.

SMILES | ARNT TACC3 PPI | CAL PDZ FP-1 | Dyrk1A ADPGlo | CAL PDZ FP-2
CN(C)CC(=O)N[C@@H]1CC[C@H](CCNC(=O)C2CCCC2)O[C@@H]1CO | n | x | x | x
Fc1ccc(NC(=S)Nc2ccc3nccnc3c2)cc1 | 63.8 | n | n | n
O=C(C[C@@H]1CC[C@H](NS(=O)(=O)c2cccc(F)c2)[C@H](CO)O1)NCc1ccc2c(c1)OCO2 | n | x | x | x
CCOC1=CC(=O)N(Cc2ccccc2)C1 | n | n | n | 69.2
Cc1c(/C=N\NC(=O)C2COc3ccccc3O2)c2ccccc2n1C (configuration not stated) | n | n | n | n
COc1ccc(CC(=O)N/N=C(\C)CC(=O)Nc2ccc3c(c2)OCCO3)cc1OC | n | n | n | 44
O=C(CSc1nc(-c2ccccc2)cc(C(F)(F)F)n1)N1CCOCC1 | n | n | x | 96
CC(Sc1nncs1)C(=O)Nc1ccc(S(=O)(=O)Nc2ncccn2)cc1 (configuration not stated) | 47.7 | n | x | n
O=C(Cn1cnc(S(=O)(=O)N2CCCC2)c1)Nc1cccc(Br)c1 | n | n | n | 50
C[C@H](NC(=O)C[C@H]1CC[C@H](NC(=O)C2CCC2)[C@H](CO)O1)c1ccccc1 | n | x | x | x
CO[C@H]1CN(C)C(=O)c2cc(NC(=O)C3CC3)ccc2OC[C@@H](C)N(Cc2cncnc2)C[C@H]1C | n | x | x | x
O=C(O)c1cccc(Cn2c(Cl)c(/C=N/NC(=O)c3ccccc3)sc2=O)c1 | x | n | n | n
Cc1nc(Nc2ccc(C(=O)O)cc2)sc1-c1ccccc1 | n | n | n | 56
CCN(CC)S(=O)(=O)c1ccc(N2CCOCC2)c(NC(=O)C2CCCC2)c1 | n | n | n | n
Cc1ccccc1NC(=O)COC(=O)CNC(=O)c1sc2ccccc2c1Cl | n | n | n | n
O=C(NCc1ccncc1)C(=O)N/N=C/c1ccccn1 | n | n | n | 55.6
COc1ccc(C2NN=C(c3ccc(C)cc3)S2)cc1 (configuration not stated) | n | n | n | 40.9
Cc1cc(C)nc(NC(=S)Nc2cccc(F)c2)c1 | n | n | x | 65.0
CCCNC(=O)C[C@H]1CC[C@H]2[C@@H](COc3ccc(NC(=O)Nc4ccccc4F)cc3C(=O)N2C)O1 | n | x | x | x
CC(Nc1nc(-c2ccccc2)nc2ccccc12)c1ccccc1 (configuration not stated) | n | n | n | x
C=C1c2cccc(O)c2C(O)=C2C(=O)[C@]3(O)C(O)=C(C(N)=O)C(=O)[C@@H](N(C)C)[C@@H]3[C@@H](O)[C@H]12 | 61 | n | n | n
C[C@@H]1CN([C@H](C)CO)C(=O)c2cc(NC(=O)C3CC3)ccc2O[C@H]1CN(C)C | 49.0 | x | x | x
O=c1[nH]c(Nc2ccccc2Cl)cc2ccccc12 | 37.2 | n | n | n
Nc1c(N(CCC2=CCCCC2)C(=O)COc2ccc([N+](=O)[O-])cc2)c(=O)[nH]c(=O)n1Cc1ccccc1 | n | n | n | 56
CCOC(=O)C1=C(C)N=c2s/c(=C/c3cccc([N+](=O)[O-])c3O)c(=O)n2C1c1ccccc1 (configuration not stated) | 60 | n | n | n
SMILES | ARNT TACC3 PPI | CAL PDZ FP-1 | Dyrk1A ADPGlo | CAL PDZ FP-2
Cc1cccc(C)c1NC(=O)C(=O)NCCCN1CCOCC1 | n | n | n | n
C[C@@H]1CCCCO[C@H](CN(C)S(=O)(=O)c2cccs2)[C@H](C)CN([C@@H](C)CO)C(=O)c2cc(NS(=O)(=O)c3ccccc3)ccc2O1 | n | x | x | x
COc1ncnc2c1N[C@@](C)(O)c1c(F)c(F)c(F)c(F)c1S2 | n | n | n | 46
N#CC1=C(N)Oc2cc3ccccc3cc2C1c1cccnc1 (configuration not stated) | n | n | n | n
CC(O)(c1ccccc1)c1ccc2ccccc2n1 (configuration not stated) | n | n | n | 44.7
CCOC(=O)c1csc(Nc2nc3ccc(F)cc3s2)n1 | n | n | n | 39.3
CCCc1sc(N/N=C/c2ccccn2)nc1-c1ccc(F)cc1 | 67.0 | n | n | n
O=C(O)c1ccccc1OCCOCCOc1ccccc1C(=O)O | n | n | x | n
CN(C)S(=O)(=O)c1ccc(NC(=S)NC(=O)C2CCC2)cc1 | n | n | n | n
O=C(c1cccc(F)c1)N1C[C@@H]2[C@H](c3ccccc31)[C@@H](CO)N2C(=O)c1ccc(F)cc1 | n | x | x | x
C[C@H]1CN([C@@H](C)CO)C(=O)c2cc(NC(=O)Cn3cnnn3)ccc2O[C@H]1CN(C)S(=O)(=O)c1ccc(F)cc1 | n | x | x | x
O=C(N/N=C/c1ccccn1)c1ccco1 | 44.9 | n | n | n
CC(=O)C1=NOC(CNC(=O)c2c(-c3ccccc3Cl)noc2C)C1 (configuration not stated) | n | n | n | 45
Cc1cc(-c2ccc(F)cc2)nc2cc(C(N)=O)nn12 | 41 | n | n | n
O=C(Cn1nc2ccccc2n1)N/N=C/c1cc([N+](=O)[O-])ccc1O | x | n | n | n
COC(=O)c1cn(NC(=O)Cc2cccc(OC)c2)c(=O)c2ccccc12 | n | n | n | 33.5
CN(C)S(=O)(=O)c1ccc(C(=O)NC2CCCc3ccccc32)cc1 (configuration not stated) | n | n | x | 70.6
Cc1nc2ccccc2c(=O)n1/N=C/c1cc(Br)ccc1O | 59 | n | n | n
CCOC(=O)c1cc([N+](=O)[O-])sc1NC(=O)CC | n | n | n | n
CC=Cc1ccc2n(c1=O)C[C@H]1[C@H](CO)[C@@H](C(=O)NC3CCCCC3)N(C(=O)C3CC3)[C@@H]21 (mixture of isomers) | n | x | x | x
C[C@H](CO)N1C[C@H](C)[C@@H](CN(C)CC2CCOCC2)Oc2cc(C#CC3CC3)ccc2S1(=O)=O | n | x | x | x
CN(C)C(=O)C[C@H]1C[C@H]2c3cc(NC(=O)c4ccc5c(c4)OCO5)ccc3O[C@H]2[C@H](CO)O1 | n | x | x | x
Cc1ccc(C(=O)N[C@H](C(=O)OCc2nnc(-c3ccccc3)o2)C(C)C)cc1 | n | n | n | 49.9
COc1cc(OC)c2c(-c3ccccc3)cc(=O)oc2c1C(CCN1CCCC(C)C1)c1ccc(N(C)C)cc1 (configuration not stated) | 45.4 | n | n | n
COc1ccc(-c2c(C)nn3c(NC4CCCC4)cc(C)nc23)cc1OC | n | n | n | n
SMILES | ARNT TACC3 PPI | CAL PDZ FP-1 | Dyrk1A ADPGlo | CAL PDZ FP-2
CC(=O)N1[C@H](C(=O)Nc2ccccc2)[C@@H](CO)[C@@H]2Cn3c(ccc(C4=CCCCC4)c3=O)[C@@H]21 | n | x | x | x
CN(C)C(=O)C[C@H]1CC[C@@H]2[C@H](COC[C@H](O)CN2CC2CC2)O1 | n | x | x | x
N/C(=N\O)c1ccc(NC(=O)c2ccc(Br)o2)cc1 | n | n | n | 67.4
O=S(=O)(N[C@@H]1CC[C@@H](CCn2cc(-c3ccccc3F)nn2)O[C@@H]1CO)c1ccc(Cl)cc1 | n | x | x | x
Cn1c(=O)c2[nH]c(CCc3ccncc3)nc2n(C)c1=O | n | n | x | 54.3
Cc1cc(NC2CCCC2)n2nc(C)c(-c3ccccc3)c2n1 | n | n | n | 32
CC(=O)Nc1ccc(Nc2nc(-c3ccccc3)nc3ccccc23)cc1 | n | n | n | n
O=C(O)c1ccccc1N=Nc1c(O)[nH]c2ccc([N+](=O)[O-])cc12 | 46.7 | n | n | n
CCCCOC(=O)c1ccc(OC(=O)c2cccnc2)cc1 | n | n | n | 33
O=C(N[C@H]1C=C[C@@H](CC(=O)N2CCOCC2)O[C@@H]1CO)c1ccc2c(c1)OCO2 | n | x | x | x
COc1ccc(O)c(/C=N/NC(=S)Nc2cccnc2)c1 | 67.3 | n | n | n
O=C(NC1CCCC1)c1ncn[nH]1 | 22.4 | n | n | n

Screening data deposited in PubChem BioAssay by Broad Institute.
